Reference: ChEMBL document CHEMBL4513216, “Probing the Open Global Health Chemical Diversity Library for Multistage-Active Starting Points for Next-Generation Antimalarials” (ACS Infect Dis, 2020)

experiment: Toxicity liver stage against HepG2, at 10uM; assay type: cell-based; set-up: test concentration 10 uM, cell line HepG2-A16-CD81EGFP; settings: human, HepG2-A16-CD81EGFP cells; read-out: INHIBITION
Procedure, shortened: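 Uninfected HepG2-A16-CD81EGFP cells, 3 × 10^3 per well, 1536-well, plated on prespotted compound at 10 μM final, parasite-free screening media added to match infected plates; puromycin 10 μM positive, DMSO 0.5% negative; run in parallel with 48 h PbLuc assay at 37 °C, 5% CO2; viability by CellTiter-Glo luminescence, normalized to controls.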

| Compound | cytotoxicity at 10 µM [%] |
| --- | --- |
| F[C@@H]1CN(CC2CC2)C[C@@H]1OCc1nc2cnccc2[nH]1 | 8.42 |
| O=C(O)CNC(=O)Cc1csc(-c2ccccc2F)n1 | -10.5 |
| CCN(CC)CCSc1nnc(N2CCN(c3ccc(F)cc3)CC2)s1 | -5.12 |
| COc1cc(C)c(C)cc1S(=O)(=O)NCC(O)c1cccn1C (stereo not given) | -6.19 |
| O=C1NC(c2ccccc2)=N[C@@]12CC[C@@H]1CN(Cc3cccnc3)C[C@@H]12 | 6.8 |
| CC(C)C(=O)N1CCCC(Cc2ncccn2)C1 (stereo not given) | -2.49 |
| CC1(C)O[C@@](C)([C@H]2CC3(CCN(c4ncccn4)CC3)CO2)CC[C@@H]1O | 4.98 |
| CC(C)c1ncc(CN2CCC(O)(c3ccccc3F)CC2)cn1 | -0.882 |
| c1ccc(Cc2cccc(C3CCCN3C3CCOCC3)n2)cc1 (stereo not given) | 1.62 |
| CN(C)c1cncc(C2CCCN2S(=O)(=O)c2cn(C)cn2)n1 (stereo not given) | -27.1 |
| Cc1ncccc1Oc1cncc(C2CCCN2Cc2cncn2C)n1 (stereo not given) | -32.8 |
| CCn1ncc(S(=O)(=O)NC2(CN3CCOCC3)CCCCC2)c1C | 3.83 |
| Cc1nc(C2CN(C)CCO2)cc(N2CCC(CO)CC2)n1 (stereo not given) | -34 |
| Cc1cnn(CC2CCN(CC(O)c3ccccc3)CC2)c1 (stereo not given) | -8.46 |
| O=C(CCOc1ccccc1)NS(=O)(=O)Cc1ccccc1 | -1.48 |
| CN(C)CC(O)Cn1cc(NCc2ccc(Br)cc2)cn1 (stereo not given) | 7.48 |
| Cc1cc(CNS(=O)(=O)CCCC#N)ccc1N(C)C | -5.18 |
| CCc1nnc(C(C)N2CCN(CCC(=O)NC3CC3)CC2)o1 (stereo not given) | 16 |
| Cc1noc(CCCNC(=O)C2CSCN2C(=O)C(C)(C)C)n1 (stereo not given) | -54.4 |
| Cc1oc(C)c(C(=O)NS(=O)(=O)c2ccc3c(c2)OCCO3)c1Br | 4.4 |
| COC(=O)CN(C(=O)c1ccc(Cl)cn1)c1cccc(F)c1 | -8.61 |
| O=C(CCNC1(c2nccs2)CCCC1)N1CCOCC1 | 0.79 |

| Compound | cytotoxicity at 10 µM [%] |
| --- | --- |
| CC(C(=O)N1CCc2ccccc2C1)N(C)Cc1cscn1 (stereo not given) | -1.6 |
| CCn1c(C)cc(C(=O)N2CCC(Nc3ccc(C)nn3)CC2)c1C | -5.52 |
| Clc1ccc(C2(NCc3noc(C4CC4)n3)CCCC2)cc1 | 13.3 |
| Cc1csc(C2(NC(=O)CCNC(=O)C(C)(C)C)CCCC2)n1 | -7.43 |
| Cn1cc(CC2CC(=O)N(Cc3ccccc3OC(F)F)C2=O)cn1 (stereo not given) | 2.21 |
| O=C(c1ccoc1)N(Cc1ccncc1)C1CC1 | 1.45 |
| c1nc(N2CCCC2Cn2cncn2)c2ccsc2n1 (stereo not given) | 14.1 |
| COc1c(C)cnc(CSc2nnc(N3CCCC3)s2)c1C | -13.1 |
| CC(C)(C)NC(=O)C1CSCN1S(=O)(=O)c1ccccc1F (stereo not given) | -8.23 |
| Cn1cc(N2CCC(NC(=O)c3ccccc3F)C2=O)cn1 (stereo not given) | -1.26 |
| CCC(CC)c1cc(CNC(=O)N2CCC(n3cncn3)CC2)on1 | -4.16 |
| Cc1oc(-c2ccsc2)nc1CC(=O)NCC(=O)Nc1cn[nH]c1 | -1.36 |
| Cc1cc(=O)n2ncnc2n1CC(O)c1ccccc1F (stereo not given) | -13.7 |
| CCc1cnc(CN(C)C2CCN(CCCNS(C)(=O)=O)C2)o1 (stereo not given) | -3.4 |
| Cc1cc(C)n(C2CCCN(C(=O)c3cccc(F)c3F)C2)n1 (stereo not given) | 4.35 |
| O=C(NCCO)Nc1c(F)cc(F)cc1-c1ccccc1 | -1.99 |
| CC1CCN(C)c2ccccc2N1C(=O)c1ccn(C)c(=O)c1 (stereo not given) | 2.36 |
| CNS(=O)(=O)CC1CCCN1C(=O)c1cccc(Cl)c1 (stereo not given) | -1.5 |
| O=C(Nc1ccc(CC(=O)N2CCSCC2)cc1)NC1CCCC1 | -7.01 |
| O=C(Nc1ccc(F)c(-n2cccc2)c1)NC1(CCO)CCOCC1 | 8.67 |
| CN(C)c1nc(N)nc(CSCCC(=O)Nc2cccc(Cl)c2)n1 | 0.779 |
| O=S(=O)(c1ccccc1)N1CCN(Cc2ccc(F)cc2Br)CC1 | -2.57 |

| Compound | cytotoxicity at 10 µM [%] |
| --- | --- |
| CCN1CCC(CNC(=O)Nc2cnn(CC(N)=O)c2)C1 (stereo not given) | 1.1 |
| Cc1cccc2nc(CNCc3cccc4c3OCCCO4)cn12 | 20.8 |
| NC(=O)CN1CCC(OCc2ccc(Cl)c(Cl)c2)CC1 | -0.497 |
| CC(C)(C#N)c1ccc(NS(=O)(=O)CC2CCCCO2)cc1 (stereo not given) | 0.548 |
| O=C(CNc1ccccc1S(=O)(=O)C(F)F)NCc1ccco1 | -53 |
| O=C(NCC1(O)CCOC1)NCC1(c2ccccc2Cl)CC1 (stereo not given) | -45.7 |
| Cc1csc(C2(NCc3nnc(-c4ccco4)o3)CCCC2)n1 | 0.416 |
| Cc1ccc(OCC(O)CN(C)CC(=O)NC(C)C)c(C)c1 (stereo not given) | -7.55 |
| Cc1nn(C)c(Oc2cccnc2)c1NC(=O)C1CCCO1 (stereo not given) | -8.78 |
| CNC(=O)Cc1noc(Cc2cccc(Cl)c2)n1 | 0.335 |
| CCOCC1CN(C(=O)CC2=CCCCC2)Cc2nnn(C)c21 (stereo not given) | -110 |
| CCc1cnc(N2C[C@H]3CCCC(N(C)Cc4ccccn4)[C@H]3C2)nc1 (stereo not given in full) | -114 |
| COCCC(=O)N1CCC2(COCc3cnc(-c4cccnc4)nc32)C1 (stereo not given) | -115 |
| O=C(C1=CCCC1)N1C[C@@H]2COC[C@]2(COc2cccnc2)C1 | -5.38 |
| COCCC(=O)N1CCC2(COCc3c(C)nc(NCC4CC4)nc32)C1 (stereo not given) | 2.19 |
| CCOCC1CN(Cc2cnn(C)c2)Cc2ncn(CC3CC3)c21 (stereo not given) | 2.21 |
| O=C(Cc1ccc(-c2ccccc2)cc1)N1CCOCC(O)C1 (stereo not given) | 1.51 |
| CCOc1ncccc1CNc1cc(COC)ncn1 | 6.41 |
| COCc1nc(CNC2CCN(C(C)C)CC2)no1 | 4.04 |
| O=C1CC[C@H]2CN(c3ncccc3F)CC[C@H]2N1CCc1ccccc1 | 4.52 |
| CN(Cc1cnn(C)c1)c1nccc(-c2cc(C(=O)O)ccn2)n1 | -7.33 |
| Cc1nc(C(=O)N2CCN(C(=O)C3CCC3)[C@@H]3CS(=O)(=O)C[C@@H]32)cs1 | 12.5 |

| Compound | cytotoxicity at 10 µM [%] |
| --- | --- |
| Cc1cc(C)c2nc(CN3CCC(C#N)CC3)cc(O)c2c1 | 6.27 |
| COCCC(=O)N1CCC2(CCCN(Cc3cc(OC)ccc3F)C2)C1 (stereo not given) | 3.55 |
| O=C(N[C@@H]1CCNC[C@H]1O)c1ccc(-c2ccc(F)cc2)cc1 | -6.29 |
| c1c[nH]c(-c2cn(CCSc3cnn[nH]3)nn2)n1 | -47.5 |
| CCn1cnnc1Cn1cccc(C(F)(F)F)c1=O | -9.8 |
| Cc1nn(C)cc1Cn1c(=O)ccc2ccccc21 | -12.5 |
| CSCC(=O)N1CCc2c(cnc(C)c2-c2noc(-c3ccco3)n2)C1 | 2.93 |
| Cc1cccc(N2CCC(N3CCC4(CCCNC4=O)C3)CC2)c1C (stereo not given) | -5.66 |
| CC(NCc1cn(CCC(N)=O)c2ccccc12)c1nncn1C (stereo not given) | 0.78 |
| N[C@@H]1CCN(Cc2ccccc2CS(=O)(=O)c2ccccc2)C[C@H]1O | -2.58 |
| CC(C)c1nc(CN(C)C(=O)CNS(=O)(=O)c2cccs2)no1 | -16.8 |
| O=C1CC(NCc2cccc(O)c2)CN1CCc1cccc(Cl)c1 (stereo not given) | -130 |
| O=c1[nH]cccc1-c1nccc(C2(c3ccccc3Cl)CCNCC2)n1 | -6.27 |
| Cc1cc(N2CCN(C(=O)C(C)n3ccnc3C(C)C)CC2)cc(C)n1 (stereo not given) | -3.59 |
| COCCCn1cnnc1C(C)NC(=O)c1[nH]c2ccc(C)cc2c1C (stereo not given) | 2.52 |
| CCOCCC(=O)N1CCCC(CO)(CC2CC2)C1 (stereo not given) | 7.58 |
| NCc1cn(-c2ccccc2C(=O)NCc2cccc(Cl)c2)cn1 | 4.14 |
| Nc1nc(CN2CCCCC2Cn2cncn2)nc2ccccc12 (stereo not given) | -15.6 |
| CC(=O)N(Cc1ncc(C(C)C)o1)C1CCN(CC2CCC2)C1 (stereo not given) | -11.8 |
| CCOC1CCN(C(=O)Nc2ccc(=O)n(C)c2)CC1 | -10.4 |
| Cc1occc1C(=O)NCc1cccnc1N(C)C | -5.89 |
| O=C(NC1CCS(=O)(=O)C1)N1CCN(c2cnccn2)CC1 (stereo not given) | -0.685 |

| Compound | cytotoxicity at 10 µM [%] |
| --- | --- |
| CN(CC(=O)Nc1ccc(Br)cn1)C(=O)Cc1ccc(O)cc1 | -0.0241 |
| OC(CNCCn1cccn1)c1ccc2c(c1)OCCO2 (stereo not given) | -0.361 |
| Cn1ncc2c1CCCC2NCc1cnc(-c2ccccc2)nc1 (stereo not given) | -5.43 |
| Cn1cc(CN2CCN(CC3(c4ccccc4)CC3)CC2)cn1 | 2.86 |
| Cn1ccnc1CNC(=O)c1cnc(C2CCNCC2)cn1 | -1.31 |
| c1ccc(CN2CCc3ncnc(C4CCOC4)c3CC2)nc1 (stereo not given) | 8.88 |
| c1nc(CCC2CCCCN2)cc(N2CCCC2)n1 (stereo not given) | -21.6 |
| c1csc(CN2CCC3(CCCN3CC3CC3)CC2)n1 | 8.22 |
| O=C1[C@H]2CN(Cc3ccncc3)C[C@H]2CN1c1cncnc1 | -0.748 |
| O=C(NC1CCC1)[C@@H]1C[C@@H]2CCN(Cc3ccncc3)C[C@H]2O1 | -22.5 |
| Cc1cc(CN2C[C@@H]3COC[C@]3(COCc3csc(C)n3)C2)no1 | 1.17 |
| Cn1nc(C2CCN(C(=O)CCN3CCOCC3)CC2)c2cccnc21 | -13.8 |
| O=C(C[C@@H]1COC[C@H]2CN(Cc3ccccn3)C[C@@H]12)N1CCOCC1 | -1.63 |
| CC(=O)N1CCn2c(-c3ccccc3)cnc2C12CCNCC2 | 7.43 |
| CC(C)N1[C@H](Cn2cccn2)C[C@@H]2CN(C3CCOCC3)CC[C@@H]21 | 3.92 |
| O=c1cc(CNS(=O)(=O)C2CC2)nc2n1CCCN(CC1CC1)C2 | -104 |
| COCCO[C@H]1CCN(Cc2cccs2)[C@H]1Cc1cccnc1 | -2.23 |
| Cc1nn(C)c(C)c1CNCc1ccc(N2CCOCC2)nc1 | 3.68 |
| COCCN1CCN(Cc2c(C)noc2C)Cc2ccc(C)nc21 | 3.47 |
| CC(CCc1ccccc1)NC(=O)CNCCCN1CCOCC1 (stereo not given) | -11.1 |
| CC(C)CCN1C[C@@H]2C[C@H](C(=O)Nc3ccccc3)[C@H](C1)O2 | -7.99 |
| CN(C)C(=O)CN1C[C@H]2CC[C@@H](C1)N(Cc1c(Cl)cncc1Cl)C2 | 6.02 |
